Laboratory results as given in article PMC8001668 (International Journal of Nanomedicine, 2021).

Assays:
MCF-7 cells [1] = experiment: In vitro cytotoxicity, MTT assay; format: cell-based, Human; conditions: for IC50: Homo sapiens
Plasma pharmacokinetics = format: in vivo; conditions: SD rats plasma, intraperitoneal, free group received DAS + ROZ
Summary of the method: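 Female SD rats (5 per group) got an intraperitoneal dose of either the free two-drug combination or the micelle formulation, at 5 mg/kg of the kinase inhibitor. Blood (0.3 mL) was taken from 0 min to 24 h and spun at 4000 rpm for 10 min. Plasma (100 µL) was mixed with methanol (300 µL) plus diclofenac sodium internal standard, spun, and analysed by HPLC. Parameters were derived from the concentration–time data.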

MDA-MB-231 cells [2] = experiment: In vitro cytotoxicity, MTT assay; format: cell-based, Human; conditions: for IC50: Homo sapiens
MCF-7 cells [3] = experiment: Transwell migration experiment; format: cell-based, Human; conditions: 24 h treatment
MDA-MB-231 cells [4] = experiment: Transwell migration experiment; format: cell-based, Human; conditions: 24 h treatment

SMILES	IC50 (MCF-7 cells [1]; MCF7, 24 h)	IC50 (MCF-7 cells [1]; MCF7, 48 h)	AUC0-∞ of DAS (Plasma pharmacokinetics; DAS 5 mg/kg)	AUC0–24 of DAS (Plasma pharmacokinetics; DAS 5 mg/kg)	IC50 (MDA-MB-231 cells [2]; MDA-MB-231, 24 h)	IC50 (MDA-MB-231 cells [2]; MDA-MB-231, 48 h)	cell survival rate (MCF-7 cells [1]; MCF-7 cells, 24 h incubation)	number of cells penetrating the membrane (migration) (MCF-7 cells [3])	AUC0–24 of ROZ (Plasma pharmacokinetics; DAS dose 5 mg/kg)	AUC0–∞ of ROZ (Plasma pharmacokinetics; DAS dose 5 mg/kg)	number of cells penetrating the membrane (migration) (MDA-MB-231 cells [4])	cell survival rate (MDA-MB-231 cells [2]; MDA-MB-231 cells, 24 h incubation)
Cc1nc(Nc2ncc(C(=O)Nc3c(C)cccc3Cl)s2)cc(N2CCN(CCO)CC2)n1 [DAS, Dasatinib]	52 ± 6.83 µM	31.2 ± 2.8 µM	2380 ± 1120 ng·h/mL	2260 ± 930 ng·h/mL	73.6 ± 3.8 µM	64.7 ± 2.63 µM						
CN(CCOc1ccc(CC2SC(=O)NC2=O)cc1)c1ccccn1 (centres unmarked) [ROZ, rosiglitazone]		102 ± 6.2 µM				259 ± 27.5 µM	higher than 90%	significantly reduced	41060 ± 10850 ng·h/mL	41340 ± 10680 ng·h/mL	significantly reduced	higher than 90%
